Columns and labels:
Conditions in all cases: stereoisomer not certain
[1] = system: OR2J2
How it was run: (§1)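 Assay methods differ from source to source, frequently being transient luciferase assays in mammalian cell lines. For each receptor–molecule pair, the label responsive (active) applies when the original authors judged the measured signal statistically different from baseline, and non-responsive (inactive) applies otherwise.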
Target sequence in this assay (as listed by the source): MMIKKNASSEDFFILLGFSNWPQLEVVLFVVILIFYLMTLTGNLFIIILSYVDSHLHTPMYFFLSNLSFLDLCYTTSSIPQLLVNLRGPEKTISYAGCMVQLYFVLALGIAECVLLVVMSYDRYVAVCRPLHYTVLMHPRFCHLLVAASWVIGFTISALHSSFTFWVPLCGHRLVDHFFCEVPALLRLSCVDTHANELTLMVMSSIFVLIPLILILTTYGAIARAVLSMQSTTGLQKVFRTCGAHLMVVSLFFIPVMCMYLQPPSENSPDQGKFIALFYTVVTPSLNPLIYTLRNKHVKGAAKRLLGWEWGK

[2] = system: OR2J2; remark: listed apart in the source
How it was run: as §1
Target sequence in this assay (as listed by the source): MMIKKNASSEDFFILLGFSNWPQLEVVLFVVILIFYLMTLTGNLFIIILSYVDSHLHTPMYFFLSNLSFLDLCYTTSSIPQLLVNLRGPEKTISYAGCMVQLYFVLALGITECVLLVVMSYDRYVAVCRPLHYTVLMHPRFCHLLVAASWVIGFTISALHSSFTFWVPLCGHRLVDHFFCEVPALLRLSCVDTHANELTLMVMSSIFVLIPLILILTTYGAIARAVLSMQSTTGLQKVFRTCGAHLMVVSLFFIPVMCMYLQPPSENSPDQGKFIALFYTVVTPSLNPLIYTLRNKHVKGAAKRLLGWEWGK

[3] = target: T1, OR2J2 (Homo sapiens) (UniProt O76002)
T1 sequence (whole entry): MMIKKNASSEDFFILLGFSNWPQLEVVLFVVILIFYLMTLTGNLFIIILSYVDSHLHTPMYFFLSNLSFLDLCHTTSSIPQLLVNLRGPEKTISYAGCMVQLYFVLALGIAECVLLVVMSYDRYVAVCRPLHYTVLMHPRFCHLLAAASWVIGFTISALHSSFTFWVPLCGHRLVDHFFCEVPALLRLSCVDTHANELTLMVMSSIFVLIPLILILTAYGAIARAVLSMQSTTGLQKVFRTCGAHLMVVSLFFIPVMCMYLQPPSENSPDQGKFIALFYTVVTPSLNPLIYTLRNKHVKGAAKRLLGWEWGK
How it was run: as §1

[4] = target: OR2H1 (Homo sapiens) (UniProt Q9GZK4)
Sequence of OR2H1 (Homo sapiens) (Q9GZK4 whole entry): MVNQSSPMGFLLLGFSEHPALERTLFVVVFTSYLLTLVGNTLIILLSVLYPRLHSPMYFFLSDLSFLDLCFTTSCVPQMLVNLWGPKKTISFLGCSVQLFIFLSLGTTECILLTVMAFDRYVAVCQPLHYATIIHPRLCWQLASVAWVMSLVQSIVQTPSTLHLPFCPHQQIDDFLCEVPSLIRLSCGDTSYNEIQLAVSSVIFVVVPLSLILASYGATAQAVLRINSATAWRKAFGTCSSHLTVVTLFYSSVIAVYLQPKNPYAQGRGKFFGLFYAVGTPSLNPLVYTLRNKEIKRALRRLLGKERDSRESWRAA
How it was run: as §1

[5] = target: T2, OR2H2 (Homo sapiens) (UniProt O95918)
T2 sequence (whole entry): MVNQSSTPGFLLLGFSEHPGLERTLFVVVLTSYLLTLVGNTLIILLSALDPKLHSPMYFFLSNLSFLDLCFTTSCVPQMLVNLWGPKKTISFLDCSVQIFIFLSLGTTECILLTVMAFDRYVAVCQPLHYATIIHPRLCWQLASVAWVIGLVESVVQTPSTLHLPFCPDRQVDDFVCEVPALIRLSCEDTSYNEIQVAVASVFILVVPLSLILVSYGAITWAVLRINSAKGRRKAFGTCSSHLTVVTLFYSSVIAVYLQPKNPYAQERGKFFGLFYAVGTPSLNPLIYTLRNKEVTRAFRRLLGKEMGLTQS
How it was run: as §1

[6] = system: OR2H2
Sequence of OR2H2 (as listed by the source): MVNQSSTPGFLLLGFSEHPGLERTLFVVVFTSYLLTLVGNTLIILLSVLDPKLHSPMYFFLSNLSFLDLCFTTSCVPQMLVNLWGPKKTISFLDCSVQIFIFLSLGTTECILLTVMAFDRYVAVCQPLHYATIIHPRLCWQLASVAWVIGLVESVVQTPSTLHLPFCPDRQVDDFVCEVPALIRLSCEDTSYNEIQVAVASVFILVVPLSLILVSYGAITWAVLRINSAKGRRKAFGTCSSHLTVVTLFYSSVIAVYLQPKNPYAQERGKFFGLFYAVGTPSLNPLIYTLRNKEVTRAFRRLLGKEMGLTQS
How it was run: as §1

[7] = target: OR2J1 (Homo sapiens) (UniProt Q9GZK6)
Sequence of OR2J1 (Homo sapiens) (Q9GZK6 whole entry): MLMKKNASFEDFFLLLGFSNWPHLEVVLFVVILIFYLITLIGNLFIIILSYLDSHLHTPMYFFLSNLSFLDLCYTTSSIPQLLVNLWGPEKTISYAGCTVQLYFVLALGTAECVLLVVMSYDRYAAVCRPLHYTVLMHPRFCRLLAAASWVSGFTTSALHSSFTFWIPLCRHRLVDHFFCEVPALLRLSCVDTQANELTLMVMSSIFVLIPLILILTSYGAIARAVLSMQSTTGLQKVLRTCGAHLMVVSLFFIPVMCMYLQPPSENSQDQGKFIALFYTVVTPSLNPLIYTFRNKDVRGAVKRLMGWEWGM
How it was run: as §1

[8] = system: OR2J1 L14I V182A
How it was run: as §1

[9] = target: T3, OR2J3 (Homo sapiens) (UniProt O76001)
T3 sequence (whole entry): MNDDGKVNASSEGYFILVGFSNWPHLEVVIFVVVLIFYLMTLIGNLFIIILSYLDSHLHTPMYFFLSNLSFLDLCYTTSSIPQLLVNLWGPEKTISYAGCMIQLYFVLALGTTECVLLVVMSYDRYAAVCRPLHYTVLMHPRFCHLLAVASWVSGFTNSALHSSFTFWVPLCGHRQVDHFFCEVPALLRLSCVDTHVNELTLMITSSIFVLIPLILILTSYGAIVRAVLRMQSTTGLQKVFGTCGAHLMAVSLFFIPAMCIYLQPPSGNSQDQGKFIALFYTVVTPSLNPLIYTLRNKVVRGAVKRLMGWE
How it was run: as §1

[10] = system: OR2J3
How it was run: as §1
Target sequence in this assay (as listed by the source): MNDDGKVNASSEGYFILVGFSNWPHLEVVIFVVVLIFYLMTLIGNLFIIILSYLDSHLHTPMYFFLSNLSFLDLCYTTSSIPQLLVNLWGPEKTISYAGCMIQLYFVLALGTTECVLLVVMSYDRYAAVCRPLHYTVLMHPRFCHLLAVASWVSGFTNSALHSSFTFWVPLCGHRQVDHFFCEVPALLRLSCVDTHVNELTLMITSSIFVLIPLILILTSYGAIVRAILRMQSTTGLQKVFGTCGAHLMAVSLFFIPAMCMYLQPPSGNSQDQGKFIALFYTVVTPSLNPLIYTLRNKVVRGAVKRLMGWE

[11] = target: OR2K2 (Homo sapiens) (UniProt Q8NGT1)
Sequence of OR2K2 (Homo sapiens) (Q8NGT1 whole entry): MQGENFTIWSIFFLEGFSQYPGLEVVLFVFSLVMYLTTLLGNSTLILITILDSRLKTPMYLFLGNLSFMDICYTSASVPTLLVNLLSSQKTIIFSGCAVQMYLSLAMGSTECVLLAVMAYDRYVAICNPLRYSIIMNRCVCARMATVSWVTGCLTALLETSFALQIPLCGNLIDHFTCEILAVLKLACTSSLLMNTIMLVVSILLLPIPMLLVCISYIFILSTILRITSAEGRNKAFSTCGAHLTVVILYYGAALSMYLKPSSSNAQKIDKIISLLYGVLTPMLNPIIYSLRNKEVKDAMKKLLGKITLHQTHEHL
How it was run: as §1

[12] = target: T4, OR2L13 (Homo sapiens) (UniProt Q8N349)
T4 sequence (whole entry): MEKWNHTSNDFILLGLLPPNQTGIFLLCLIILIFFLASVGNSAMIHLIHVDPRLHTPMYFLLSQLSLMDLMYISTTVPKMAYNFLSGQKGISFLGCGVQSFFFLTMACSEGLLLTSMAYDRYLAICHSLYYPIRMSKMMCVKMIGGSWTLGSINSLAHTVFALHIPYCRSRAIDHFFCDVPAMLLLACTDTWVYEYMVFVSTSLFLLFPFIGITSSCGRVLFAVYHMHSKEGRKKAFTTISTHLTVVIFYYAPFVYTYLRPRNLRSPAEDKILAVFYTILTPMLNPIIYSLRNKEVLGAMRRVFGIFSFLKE
How it was run: as §1

[13] = target: OR2L2 (Homo sapiens) (UniProt Q8NH16)
Sequence of OR2L2 (Homo sapiens) (Q8NH16 whole entry): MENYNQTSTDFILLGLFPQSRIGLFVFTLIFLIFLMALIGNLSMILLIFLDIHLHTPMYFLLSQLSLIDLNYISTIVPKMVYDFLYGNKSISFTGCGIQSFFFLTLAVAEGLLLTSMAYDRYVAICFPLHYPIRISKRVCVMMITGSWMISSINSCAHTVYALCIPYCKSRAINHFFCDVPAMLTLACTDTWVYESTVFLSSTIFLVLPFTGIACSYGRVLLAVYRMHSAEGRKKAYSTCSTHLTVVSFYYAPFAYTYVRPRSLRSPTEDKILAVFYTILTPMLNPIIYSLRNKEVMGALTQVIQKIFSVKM
How it was run: as §1

[14] = target: OR2L3 (Homo sapiens) (UniProt Q8NG85)
Sequence of OR2L3 (Homo sapiens) (Q8NG85 whole entry): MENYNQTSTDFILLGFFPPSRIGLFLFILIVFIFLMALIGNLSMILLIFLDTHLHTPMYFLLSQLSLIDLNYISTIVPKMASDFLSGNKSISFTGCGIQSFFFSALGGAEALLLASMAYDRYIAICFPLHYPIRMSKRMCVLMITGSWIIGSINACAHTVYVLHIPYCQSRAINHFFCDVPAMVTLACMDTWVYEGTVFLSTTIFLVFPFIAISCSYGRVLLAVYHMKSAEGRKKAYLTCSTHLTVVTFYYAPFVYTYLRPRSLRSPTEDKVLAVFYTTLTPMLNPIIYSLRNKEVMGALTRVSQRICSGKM
How it was run: as §1

[15] = target: OR2L5 (Homo sapiens) (UniProt Q8NG80)
Sequence of OR2L5 (Homo sapiens) (Q8NG80 whole entry): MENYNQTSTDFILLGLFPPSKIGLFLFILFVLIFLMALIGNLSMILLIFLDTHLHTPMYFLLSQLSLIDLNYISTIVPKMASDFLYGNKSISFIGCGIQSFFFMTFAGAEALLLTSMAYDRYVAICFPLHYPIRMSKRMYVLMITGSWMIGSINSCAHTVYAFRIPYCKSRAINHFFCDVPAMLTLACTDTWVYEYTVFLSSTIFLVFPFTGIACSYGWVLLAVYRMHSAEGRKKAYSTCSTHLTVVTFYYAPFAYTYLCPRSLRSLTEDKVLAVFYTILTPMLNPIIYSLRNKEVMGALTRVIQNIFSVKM
How it was run: as §1

[16] = target: OR2L8 (Homo sapiens) (UniProt Q8NGY9)
Sequence of OR2L8 (Homo sapiens) (Q8NGY9 whole entry): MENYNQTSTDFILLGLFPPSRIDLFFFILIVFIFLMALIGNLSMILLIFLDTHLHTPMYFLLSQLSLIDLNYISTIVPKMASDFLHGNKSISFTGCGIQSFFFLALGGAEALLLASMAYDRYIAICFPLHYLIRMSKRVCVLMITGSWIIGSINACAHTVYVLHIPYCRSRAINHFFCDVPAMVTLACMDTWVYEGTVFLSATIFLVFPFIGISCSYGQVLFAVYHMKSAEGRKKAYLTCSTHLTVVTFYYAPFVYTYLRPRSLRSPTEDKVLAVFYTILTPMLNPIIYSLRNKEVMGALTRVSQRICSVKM
How it was run: as §1

[17] = target: OR2M2 (Homo sapiens) (UniProt Q96R28)
Sequence of OR2M2 (Homo sapiens) (Q96R28 whole entry): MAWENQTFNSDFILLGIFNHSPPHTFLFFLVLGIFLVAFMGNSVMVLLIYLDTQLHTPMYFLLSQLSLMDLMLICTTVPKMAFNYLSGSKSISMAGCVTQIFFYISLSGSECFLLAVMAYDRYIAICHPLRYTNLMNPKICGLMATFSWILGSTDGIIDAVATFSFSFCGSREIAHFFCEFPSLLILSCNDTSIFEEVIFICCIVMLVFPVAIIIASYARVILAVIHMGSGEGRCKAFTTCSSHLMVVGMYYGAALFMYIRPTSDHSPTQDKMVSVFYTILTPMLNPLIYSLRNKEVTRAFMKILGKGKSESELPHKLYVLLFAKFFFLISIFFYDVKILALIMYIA
How it was run: as §1

[18] = system: OR2J3; remark: listed apart in the source
How it was run: as §1
Target sequence in this assay (as listed by the source): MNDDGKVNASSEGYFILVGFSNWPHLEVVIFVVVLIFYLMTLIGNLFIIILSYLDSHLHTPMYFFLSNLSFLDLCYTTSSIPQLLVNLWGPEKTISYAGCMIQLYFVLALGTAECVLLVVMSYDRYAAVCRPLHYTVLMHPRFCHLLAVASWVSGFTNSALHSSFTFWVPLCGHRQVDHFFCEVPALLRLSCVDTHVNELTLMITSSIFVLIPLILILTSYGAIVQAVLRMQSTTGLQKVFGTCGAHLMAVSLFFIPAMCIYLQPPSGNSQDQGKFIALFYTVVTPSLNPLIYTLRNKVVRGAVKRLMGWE

[19] = system: OR2J3; remark: listed apart in the source
How it was run: as §1
Target sequence in this assay (as listed by the source): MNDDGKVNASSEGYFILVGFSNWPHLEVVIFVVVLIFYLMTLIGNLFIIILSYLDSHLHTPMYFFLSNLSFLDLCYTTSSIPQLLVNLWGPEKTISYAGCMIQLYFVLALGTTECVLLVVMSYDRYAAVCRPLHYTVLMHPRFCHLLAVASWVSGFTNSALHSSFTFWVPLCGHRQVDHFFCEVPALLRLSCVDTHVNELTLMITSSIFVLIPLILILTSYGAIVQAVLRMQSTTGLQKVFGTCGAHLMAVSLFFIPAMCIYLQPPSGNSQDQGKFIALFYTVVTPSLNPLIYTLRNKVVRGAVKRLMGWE

[20] = system: OR2J3; remark: listed apart in the source
How it was run: as §1
Target sequence in this assay (as listed by the source): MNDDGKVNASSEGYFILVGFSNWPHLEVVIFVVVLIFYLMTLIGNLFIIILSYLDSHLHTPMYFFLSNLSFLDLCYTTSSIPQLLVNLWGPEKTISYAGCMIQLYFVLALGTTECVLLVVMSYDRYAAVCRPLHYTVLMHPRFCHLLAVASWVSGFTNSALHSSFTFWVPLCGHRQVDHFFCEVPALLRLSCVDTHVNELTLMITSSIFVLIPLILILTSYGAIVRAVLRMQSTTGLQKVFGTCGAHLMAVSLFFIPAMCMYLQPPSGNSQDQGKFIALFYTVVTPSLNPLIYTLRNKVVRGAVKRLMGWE

Measured: odorant receptor agonist call

CCCCOC(=O)c1ccccc1N
active: [1] | [2]

C=CCc1ccccc1
inactive: [3]

O=c1cc(O)c2ccccc2o1
inactive: [3]

C=CCOC(=O)Cc1ccccc1
not listed: [1] | [18] | [19] | [20]
inactive: all other assays above

CCC1CCC(=O)O1 (stereo not given)
inactive: [3]

COc1ccc(C=O)cc1
inactive: [12]

Cc1c([N+](=O)[O-])c(C)c([N+](=O)[O-])c(C(C)(C)C)c1[N+](=O)[O-]
active: [9]
inactive: [4] | [5] | [7] | [3] | [11] | [12] | [14] | [15] | [16] | [17]

Cc1cccc(C)c1
inactive: [12]

O=CC=Cc1ccccc1
inactive: [5]
active: [9] | [18] | [19] | [10] | [20]

— the M2OR odorant receptor database
